In ChEMBL document CHEMBL1152212, “Docking study, synthesis, and in vitro evaluation of fluoro-MADAM derivatives as SERT ligands for PET imaging” (Bioorg Med Chem, 2008):

How the values were obtained:
[1] = Partition coefficient, log P in n-octanol/0.02 M phosphate buffer at pH 7.4; format: physicochemical
[2] = target: Sodium-dependent dopamine transporter (Homo sapiens, UniProt Q01959); experiment: Displacement of [3H]GBR-12935 from human cloned DAT expressed in HEK293 cells; format: cell-based
Sodium-dependent dopamine transporter, sequence (Q01959 whole entry): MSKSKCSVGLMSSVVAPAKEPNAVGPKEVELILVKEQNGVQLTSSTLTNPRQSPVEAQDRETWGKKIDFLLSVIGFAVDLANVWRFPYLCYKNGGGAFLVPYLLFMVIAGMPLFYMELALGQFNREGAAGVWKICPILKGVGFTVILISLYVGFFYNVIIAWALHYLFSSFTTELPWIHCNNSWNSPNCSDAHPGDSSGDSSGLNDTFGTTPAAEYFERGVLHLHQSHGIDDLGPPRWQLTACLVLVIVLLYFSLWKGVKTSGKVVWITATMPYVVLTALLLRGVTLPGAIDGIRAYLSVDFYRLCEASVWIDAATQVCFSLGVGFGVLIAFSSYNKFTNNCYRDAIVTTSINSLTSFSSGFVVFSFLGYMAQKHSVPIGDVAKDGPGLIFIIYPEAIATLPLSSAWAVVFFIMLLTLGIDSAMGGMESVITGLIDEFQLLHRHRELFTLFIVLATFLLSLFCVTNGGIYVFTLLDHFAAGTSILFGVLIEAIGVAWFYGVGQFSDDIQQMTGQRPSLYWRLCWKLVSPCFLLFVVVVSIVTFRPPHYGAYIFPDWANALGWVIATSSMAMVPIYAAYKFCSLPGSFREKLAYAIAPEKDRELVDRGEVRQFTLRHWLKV

[3] = target: Sodium-dependent noradrenaline transporter (Homo sapiens, UniProt P23975); experiment: Displacement of [3H]nisoxetine from human cloned NET expressed in HEK293 cells; format: cell-based
Sodium-dependent noradrenaline transporter, sequence (P23975 whole entry): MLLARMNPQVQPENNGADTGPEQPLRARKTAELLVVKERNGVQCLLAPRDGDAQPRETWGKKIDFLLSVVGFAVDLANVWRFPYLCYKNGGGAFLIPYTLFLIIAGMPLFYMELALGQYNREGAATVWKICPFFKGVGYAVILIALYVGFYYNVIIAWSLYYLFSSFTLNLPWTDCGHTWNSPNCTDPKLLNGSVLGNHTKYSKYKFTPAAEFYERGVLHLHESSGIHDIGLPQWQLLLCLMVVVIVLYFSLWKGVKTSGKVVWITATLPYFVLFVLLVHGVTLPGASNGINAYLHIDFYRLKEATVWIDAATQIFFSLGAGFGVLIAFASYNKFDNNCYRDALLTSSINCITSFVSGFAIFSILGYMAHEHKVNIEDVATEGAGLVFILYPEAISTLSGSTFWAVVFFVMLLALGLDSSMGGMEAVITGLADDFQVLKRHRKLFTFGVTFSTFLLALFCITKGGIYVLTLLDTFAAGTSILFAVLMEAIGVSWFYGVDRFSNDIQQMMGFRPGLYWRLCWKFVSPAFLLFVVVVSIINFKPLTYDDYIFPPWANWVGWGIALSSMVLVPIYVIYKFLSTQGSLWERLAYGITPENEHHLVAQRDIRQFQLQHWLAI

[4] = target: T1, Sodium-dependent serotonin transporter (Rattus norvegicus, UniProt P31652); experiment: Displacement of [3H]MADAM from SERT in rat brain cortex membrane; format: cell membranes
T1 sequence (P31652 whole entry): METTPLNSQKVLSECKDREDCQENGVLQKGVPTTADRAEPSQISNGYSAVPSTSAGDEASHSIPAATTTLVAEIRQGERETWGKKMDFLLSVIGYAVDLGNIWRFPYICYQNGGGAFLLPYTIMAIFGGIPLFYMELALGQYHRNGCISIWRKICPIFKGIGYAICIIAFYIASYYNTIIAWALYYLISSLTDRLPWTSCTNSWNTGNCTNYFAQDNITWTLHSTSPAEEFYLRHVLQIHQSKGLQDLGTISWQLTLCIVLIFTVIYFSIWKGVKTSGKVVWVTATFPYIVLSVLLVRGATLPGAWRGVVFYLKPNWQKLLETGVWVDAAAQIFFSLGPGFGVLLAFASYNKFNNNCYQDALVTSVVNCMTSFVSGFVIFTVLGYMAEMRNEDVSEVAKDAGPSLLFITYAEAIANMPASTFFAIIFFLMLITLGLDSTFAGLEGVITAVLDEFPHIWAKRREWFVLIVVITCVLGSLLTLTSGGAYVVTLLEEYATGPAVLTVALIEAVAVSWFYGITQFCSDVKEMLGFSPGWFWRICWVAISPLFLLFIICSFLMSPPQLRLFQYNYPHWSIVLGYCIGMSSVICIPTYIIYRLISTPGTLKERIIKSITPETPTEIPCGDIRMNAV
Procedure, shortened: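 Paroxetine defined nonspecific binding. Bound radioactivity was collected by GF/B filtration with an ice-cold wash and beta-counted. IC50 was read graphically and Ki derived by Cheng-Prusoff. Samples run in duplicate; values are the mean of four determinations.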

[5] = target: T1, Sodium-dependent serotonin transporter; experiment: Displacement of [125I]IDAM from SERT in rat brain cortex membrane; format: cell membranes
[6] = Partition coefficient, log P at pH 7.4 by reverse-phase HPLC; format: physicochemical; details: octanol/water, read-out: logP
Procedure, shortened: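 Indirect log P7.4 from retention time (triplicate) on a C-18 column (5 µm, 4.6 × 150 mm) eluted with methanol/0.1 M phosphate buffer pH 7.4 (50/50) at 1 mL/min. Calibrated against seven standards dissolved in mobile phase: quinoline, phenol, benzamide, chlorpromazine, hexachlorobenzene, ADAM and MADAM. Calibration equation: y = 1.438·Ln(retention time) – 0.7301, R² 0.93.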

[7] = target: T1, Sodium-dependent serotonin transporter

Row | Compound | Ki [2] [nM] | Ki [3] [nM] | Ki [4] [nM] | Ki [5] [nM] | also measured
1 | Cc1ccc(Sc2ccccc2CN(C)C)c(N)c1 | > 1000 | 325 | – | – | logD [1]: 2.46
2 | CNCc1ccccc1Sc1ccc(C)cc1NCc1ccc(F)cc1 | > 2000 | > 1000 | > 100 | – | –
3 | CN(C)Cc1ccccc1Sc1ccc(I)cc1NC(=O)c1ccc(F)cc1 | – | – | – | 193 | –
4 | Cc1ccc(Sc2ccccc2CN(C)C)c(NCc2ccc(F)cc2)c1 | > 1500 | > 1200 | 10.1 | – | chromatographic logD [6]: 4.7
5 | CN(C)Cc1ccccc1Sc1ccc(Cl)cc1NC(=O)c1ccc(F)cc1 | – | – | – | 0.9 | –
6 | Cc1ccc(Sc2ccccc2CN(C)C)c(NCc2ccc([N+](=O)[O-])cc2)c1 | > 1000 | > 1900 | 60 | – | –
7 | CNCc1ccccc1Sc1ccc(C)cc1NC(=O)c1ccc(F)cc1 | > 1000 | > 2500 | > 500 | – | –
8 | Cc1ccc(Sc2ccccc2CN(C)C)c(NC(=O)c2ccc([N+](=O)[O-])cc2)c1 | > 1000 | > 1000 | > 100 | – | –
9 | CN(C)Cc1ccccc1Sc1ccc(I)cc1N | – | – | – | – | logD [1]: 2.52
10 | Cc1ccc(Sc2ccccc2CN(C)C)c(NC(=O)c2ccc(F)cc2)c1 | > 1000 | > 5200 | 14.3 | – | chromatographic logD [6]: 2.99
11 | CN(C)Cc1ccccc1Sc1ccc(Br)cc1NC(=O)c1ccc(F)cc1 | – | – | – | 8 | –
12 | CN(C)Cc1ccccc1Sc1ccccc1NC(=O)c1ccc(F)cc1 | – | – | – | 34 | –
13 | CN(C)Cc1ccccc1Sc1ccc(I)cc1CO | – | – | – | – | Ki [7]: 0.1 nM
